Source: PubChem BioAssay
EBI2 antag = EBI2 (human) antagonism | EBI2 beta-arrestin recruitment, luminescence, 7a,25-OHC stimulated | 360,000 tested, 0.81% active | inhibition, % at 5 µM | P32249; in the data active = inhibition above about 38%;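 also: enzyme fragment complementation signal reports receptor beta-arrestin coupling in cells; 0% = agonist plus DMSO wells and 100% = wells without agonist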
Target sequence (P32249 whole entry, looked up, the tested form may be a part): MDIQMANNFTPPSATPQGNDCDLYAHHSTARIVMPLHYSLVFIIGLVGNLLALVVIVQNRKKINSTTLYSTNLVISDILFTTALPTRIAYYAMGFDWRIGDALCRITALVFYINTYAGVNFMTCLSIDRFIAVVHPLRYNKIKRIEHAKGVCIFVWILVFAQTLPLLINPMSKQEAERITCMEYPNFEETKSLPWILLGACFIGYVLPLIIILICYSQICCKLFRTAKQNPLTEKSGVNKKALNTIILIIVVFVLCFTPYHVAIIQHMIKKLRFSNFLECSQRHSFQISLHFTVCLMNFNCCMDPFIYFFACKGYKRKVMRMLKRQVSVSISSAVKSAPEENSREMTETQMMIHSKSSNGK
MPTP block = blocks calcium-induced mitochondrial swelling | isolated mouse mitochondria, Ca2+ swelling absorbance, 30 min | inhibition, % at 10 µM | 360,000 tested, 1.4% active;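 active = inhibition of 50% or more, scaled per plate between neutral and stimulator controls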;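 also: 0% = DMSO wells given calcium and 100% = 1 mM EGTA wells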
NR3A LBD binder = NR3A (human) ligand-binding domain modulation; NR3A LBD differential scanning fluorimetry, Tm shift; 0% = protein alone, 100% = glycine-bound protein; Tm shift relative to glycine control, % at 25 µM; 340,000 tested, 2.5% active; AID 1259313;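 active = melting temperature shift of at least 10% of the positive control shift, at one fixed dose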
SENP1 inh = SENP1 (human) catalytic domain inhibition | recombinant SENP1 catalytic domain, CyPet-SUMO1-YPet FRET cleavage | inhibition, % at 10 µM | 360,000 tested, 0.21% active | AID 624204;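 active = inhibition at least 30% at 10 µM, raw YFP signal under a set limit, fluorescence ratio 0.5 to 1.5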;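 also: 0% = enzyme with DMSO and 100% = no enzyme wells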
Target sequence (Q9P0U3 419-644 limits assumed): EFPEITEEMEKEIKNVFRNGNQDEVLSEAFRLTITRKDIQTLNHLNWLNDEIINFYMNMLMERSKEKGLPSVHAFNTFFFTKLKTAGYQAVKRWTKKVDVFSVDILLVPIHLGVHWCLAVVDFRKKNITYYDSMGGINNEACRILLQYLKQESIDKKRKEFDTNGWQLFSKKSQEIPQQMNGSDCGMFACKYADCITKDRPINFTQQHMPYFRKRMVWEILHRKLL
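system = hSENP1 catalytic domain, recombinant | reagent = SFCypet-SUMO1-SFYpet substrate at 25 nM | doses = one dose per compound, 10 µM, 0.5% DMSO | incubation = enzyme reaction for 50 min at room temperature, dark | measured by = FRET, CFP and YFP emission | controls = no-enzyme low, enzyme-DMSO high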
Numbers without * were called inactive; nt = not tested or not shown. Rows were chosen to be rich in hits. Some 4.4% of all compounds tested hit in one or more screens of this group.

SMILES	EBI2 antag	MPTP block	NR3A LBD binder	SENP1 inh
CN(/N=C\c1ccc(O)c(O)c1)c1nc(-c2ccccc2)cc(-c2ccccc2)n1	-0.4	7.6	21.4*	1.5
COc1ccc(-n2c(Cc3cccn3C)nnc2SCC(=O)Nc2ccccc2F)cc1	36.3	-0.3	-0.3	-4.4
Cc1ccc(C)c(NC(=O)CCN2CCCC(C)C2)c1 (stereo unspecified)	-13.1	-0.3	-1.6	1.1
Nc1nc(Nc2ccc(Cl)cc2)nc2ccccc12	9.0	3.0	38.9*	0.0
COC(CNC(=S)Nc1ccc([N+](=O)[O-])cc1)OC	2.9	26.2	-0.1	1.9
Fc1ccccc1N=C1NN=C(c2ccccc2)CS1	21.6	0.2	13.5*	-2.5
COc1ccccc1Nc1nc(-c2cccc([N+](=O)[O-])c2)cs1	27.2	2.2	32.5*	-0.2
Cc1nn(-c2ccccc2)c(C)c1-c1ccccc1O	2.0	-0.1	0.5	3.1
COc1ccc2[nH]c(C)c(CCNC(=S)Nc3ccc(F)cc3)c2c1	-9.9	3.8	11.8*	-2.2
COc1ccc(Cc2nc3ccc(C(=O)N(C)CC4COCCO4)cc3o2)cc1 (stereo unspecified)	13.0	1.0	0.1	0.3
CCOc1ccc(S(=O)(=O)Nc2ccccc2C(=O)N/N=C/c2c(OC)ccc3ccccc23)cc1	-13.3	12.8	22.1*	2.1
CC1CCN(S(=O)(=O)c2ccc(C(=O)OC(C)C(=O)N(C)C3CCCCC3)cc2)CC1 (stereo unspecified)	4.6	-1.4	15.5*	0.9
O=C(OCc1csc(-c2ccccc2)n1)c1ccc(O)cc1	-2.9	0.4	20.5*	2.3
O=C(NNc1ccc(C(F)(F)F)cc1[N+](=O)[O-])c1ccc(NS(=O)(=O)c2ccc(F)cc2)cc1	5.8	-17.1	22.2*	4.1
CCOc1ccc2nc(NC(=O)CSC3=NCCS3)sc2c1	8.9	-1.4	18.4*	-2.9
O=C(N/N=C/c1cc2c(cc1Cl)OCO2)c1cc(-c2ccccc2)n[nH]1	2.1	1.5	32.4*	-0.4
COC(=O)c1ccc(C)c(NC(=O)CCSc2ccc(Cl)cc2)c1	8.4	2.2	31.5*	-2.5
COc1cc2c(cc1OC)C1(CCCC1)C(N)=C2C#N	-13.1	-4.0	10.8*	-65.5
O=C(N/N=C/c1cc(Br)cc(Br)c1O)c1ccncc1	nt	nt	-6.4	nt
O=C1OCCN1C(=O)[C@H]1[C@H](c2ccc(F)cc2)C(c2cccc(Cl)c2)=NN1c1ccccc1	6.5	-1.0	16.1*	-26.1
CC(C)=CCc1cc([C@@H]2CC(=O)c3ccc(O)c(CC=C(C)C)c3O2)ccc1O	16.5	-0.1	11.0*	-8.1
Cc1ccc(-c2nc3cccnc3o2)cc1NC(=O)COc1ccc(Cl)cc1C	-28.2	2.2	-1.7	0.2
COc1ccc(-n2nnnc2C(c2cccs2)N2CCN(C/C=C/c3ccccc3)CC2)cc1 (stereo unspecified)	42.4	3.3	nt	1.7
O=C(CSc1ccc2nnc(-c3ccccn3)n2n1)Nc1cccc(F)c1	35.1	-0.7	-2.0	-4.2
COc1cc(/C=C2\CCc3c2nc2ccccc2c3C(=O)O)cc(OC)c1OC	-10.3	1.9	0.5	-32.8
SMILES	EBI2 antag	MPTP block	NR3A LBD binder	SENP1 inh
COc1ccc(NC(=O)Cn2nnc(C(=O)NCc3cccs3)c2N)cc1Cl	-5.9	0.0	-0.7	1.4
O=C(COc1cccc(C(F)(F)F)c1)NCC(c1ccco1)N1CCCCC1 (stereo unspecified)	6.9	-0.9	-0.1	-1.7
COc1cc(/C=N/O)ccc1Oc1ccc([N+](=O)[O-])cc1[N+](=O)[O-]	-17.2	1.7	-16.4	0.3
Nc1nonc1-n1nnc(C(=O)N/N=C/c2cccnc2)c1CSC1=NCCS1	4.5	7.2	-2.4	1.4
Cc1ccc(-c2csc(-c3c[nH]c4ccccc34)n2)c(C)c1	11.7	3.8	24.0*	2.0
CCc1c(C)sc(NC(=O)Cc2ccccc2OC)c1C(=O)N1CCOCC1	-3.4	-1.8	3.7	1.6
COc1cc(C(=O)Nc2sc(C)c(C)c2C(=O)O)cc(OC)c1OC	-0.1	-1.5	15.5*	2.9
CC(C)(CNC(=O)c1ccc(-c2cccc(C(F)(F)F)c2)o1)N1CCOCC1	12.4	2.5	-4.1	2.1
Cc1ccc(NC(=O)N/C=C/c2ccco2)cc1	-7.1	0.0	-4.2	-6.4
Cc1ccccc1NC(=O)c1ccc(N/N=C/c2ccccc2O)c([N+](=O)[O-])c1	-10.9	1.1	-2.5	6.8
O=C(Cc1ccccc1)Nn1c(O)c(/C=C2\C=Nc3ccccc32)sc1=S	-23.0	9.2	25.7*	-25.2
COc1cccc(/C=C/C(=O)OCC(=O)N(C)CC(=O)Nc2ccccc2Cl)c1OC	-1.9	-2.1	1.5	2.4
COc1ccc(Cl)cc1NC(=O)COC(=O)c1cc(NS(=O)(=O)c2cccs2)ccc1O	12.1	-25.3	25.3*	-1.2
O=C(OCC(=O)N1CCCC1=O)C1CCN(S(=O)(=O)c2ccc(Cl)c(C(F)(F)F)c2)CC1	-7.1	-1.5	0.1	0.3
Cc1cccc2sc(NC(=O)c3ccc(OCC4CCCO4)cc3)nc12 (stereo unspecified)	14.5	-0.2	-3.2	-0.9
Cn1c(O)c(/C=C2\C=Nc3ccccc32)sc1=Nc1ccc(C(=O)O)cc1	7.5	2.2	-2.2	-48.8
O=C1OCCN1C(=O)[C@H]1[C@H](c2ccc(Cl)cc2)C(c2cccc(Cl)c2)=NN1c1ccccc1	7.6	0.8	17.0*	-29.5
COc1cc2nc(Nc3ccc(C)c(Cl)c3)nc(N)c2cc1OC	0.5	-1.6	27.6*	1.3
COC(=O)c1ccc(C2NC(C(=O)O)CS2)cc1 (stereo unspecified)	6.1	-2.2	-1.4	1.3
S=C(NCCCN1CCOCC1)N1CCN(c2cccc(Cl)c2)CC1	-10.9	-0.2	1.8	1.6
O=C(Nc1cccc(-n2cnnn2)c1)c1ccoc1COc1ccc(Cl)cc1	10.5	3.3	21.2*	-0.2
O=C(COc1ccccc1[N+](=O)[O-])NCCC1=CCCCC1	4.8	1.4	11.0*	0.2
Cc1ccc(NC(=O)CSc2nnc(Cc3csc(C)n3)o2)cc1	-5.4	-0.2	-2.2	-1.5
S=c1[nH]nc(COc2ccc(Cl)cc2)n1Cc1ccco1	-13.2	-1.0	1.5	-0.1
Cc1ccc(-n2c(SCC(=O)N3CCN(c4ccccn4)CC3)nnc2N2CCCC2)cc1	-9.4	-0.2	0.5	2.5
SMILES	EBI2 antag	MPTP block	NR3A LBD binder	SENP1 inh
COc1ccc(S(=O)(=O)N2CCOCC2)cc1NC(=O)CCc1c[nH]c2ccccc12	1.2	0.0	-86.9	-0.3
O=c1c2ccccc2oc2ccc(-c3ccc4[nH]ccc4c3)cc12	20.2	0.7	18.4*	-1.1
O=C(COC(=O)c1cccc(NS(=O)(=O)c2ccc(F)c(F)c2)c1)NC(=O)NC1CCCCC1	11.4	10.6	22.8*	1.0
O=C(OCc1c(-c2ccccc2)ncc2ccccc12)c1ccc(F)cc1	15.2	0.0	14.0*	-0.2
CCc1ccc2[nH]c(O)c(N=Nc3nc(-c4ccccc4)cs3)c2c1	11.1	7.1	-0.9	32.7*
Cc1ccc(C(=O)Nc2ccc(OCc3ccccc3)cc2)s1	-15.8	1.4	14.8*	0.2
COc1ccc(CNC(=O)C2CCCN(C(=O)Nc3ccccc3OC)C2)cc1 (stereo unspecified)	-1.7	-0.1	-1.9	1.1
Cc1ccc(NC(=O)Cn2nnc(C(=O)NCc3cccs3)c2N)cc1Cl	-14.7	0.9	16.3*	1.4
CNc1nc(NN)nc(Nc2ccccc2)n1	2.8	-0.7	-2.5	1.9
